Here are results for five molecules from article PMC10150327 (NAR Cancer, 2023).

The subject of one series is MRC5SV40 fibroblasts. Nature of the series: Neutral comet assay, HU-induced DSBs. The note with it: HU 24 h, inhibitor 30 min before HU. Format: cell-based, human.
The test system of the next series is MRC5 SV40 cells. Nature of the series: Native IdU assay, nascent ssDNA. Format: cell-based, human. The note with it: 2 mM HU, short treatment.
The test system of another series is BRCA2-depleted cells. The note with it: cited from earlier work.
Series [1] relates to association of RAD52 with parental ssDNA. Briefly: In situ proximity ligation assay. Conditions: after HU treatment. It counts as cell-based. The gist of the method: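 Parental DNA was labelled with 50 μM IdU for 20 h, then 2 h in fresh DMEM before treatment. Cells were Triton-permeabilised (0.5%, 10 min, 4°C), fixed in 3% formaldehyde/2% sucrose and blocked in 3% BSA. Probes: rabbit anti-RAD52 (1:150) plus mouse anti-IdU (1:10), then PLA probes, each 1 h at 37°C. Ligation and rolling-circle amplification used a TRITC oligo. Single-antibody controls were included; spots per cell given as mean ± SE.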

For the next series, the target named is T1, RAD52–ssDNA interaction (Homo sapiens, UniProt P43351).
T1 sequence (P43351 1-418): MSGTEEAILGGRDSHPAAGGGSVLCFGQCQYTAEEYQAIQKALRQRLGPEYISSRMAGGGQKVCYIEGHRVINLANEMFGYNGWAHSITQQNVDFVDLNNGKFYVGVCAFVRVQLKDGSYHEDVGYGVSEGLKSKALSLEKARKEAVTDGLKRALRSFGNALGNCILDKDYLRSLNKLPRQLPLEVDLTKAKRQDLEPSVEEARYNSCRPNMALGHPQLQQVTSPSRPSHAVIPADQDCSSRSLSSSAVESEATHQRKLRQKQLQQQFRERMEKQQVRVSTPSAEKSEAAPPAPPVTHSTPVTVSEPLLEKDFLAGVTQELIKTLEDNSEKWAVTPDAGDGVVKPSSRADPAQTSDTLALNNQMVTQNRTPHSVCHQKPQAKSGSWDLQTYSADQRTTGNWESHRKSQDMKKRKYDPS
The note with it: cited from earlier work.

The subject of series [2] is complemented cell line (HA). The note with it: cited from earlier work.
Another series deals with EUFA423F. Conditions: cited from earlier work.
Another series concerns the target RPA–ssDNA interaction (Homo sapiens, UniProt P27694). The note with it: cited from earlier work.
The series “mass photometry” deals with the molecule itself. Briefly: mass photometry.

What is called stoichiometry N is the number of molecules, sites or subunits per partner or assembly.

Sequence of RPA–ssDNA interaction (P27694 whole entry): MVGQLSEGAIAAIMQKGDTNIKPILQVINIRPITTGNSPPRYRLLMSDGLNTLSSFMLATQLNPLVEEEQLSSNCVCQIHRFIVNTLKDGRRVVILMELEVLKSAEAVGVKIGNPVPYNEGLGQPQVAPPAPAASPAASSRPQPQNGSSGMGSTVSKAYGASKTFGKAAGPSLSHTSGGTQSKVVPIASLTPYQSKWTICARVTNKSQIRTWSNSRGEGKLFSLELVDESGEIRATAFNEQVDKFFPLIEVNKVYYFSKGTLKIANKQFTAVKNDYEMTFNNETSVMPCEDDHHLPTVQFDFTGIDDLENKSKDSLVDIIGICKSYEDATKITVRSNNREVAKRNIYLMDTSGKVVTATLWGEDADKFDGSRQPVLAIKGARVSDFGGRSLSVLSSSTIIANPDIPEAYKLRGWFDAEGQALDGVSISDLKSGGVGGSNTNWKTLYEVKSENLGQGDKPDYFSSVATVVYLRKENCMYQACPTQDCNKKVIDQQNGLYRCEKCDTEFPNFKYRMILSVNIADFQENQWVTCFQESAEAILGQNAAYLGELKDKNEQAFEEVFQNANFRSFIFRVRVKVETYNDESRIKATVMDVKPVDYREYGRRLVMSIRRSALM
Sequence of RPA–ssDNA interaction (P15927 whole entry partner): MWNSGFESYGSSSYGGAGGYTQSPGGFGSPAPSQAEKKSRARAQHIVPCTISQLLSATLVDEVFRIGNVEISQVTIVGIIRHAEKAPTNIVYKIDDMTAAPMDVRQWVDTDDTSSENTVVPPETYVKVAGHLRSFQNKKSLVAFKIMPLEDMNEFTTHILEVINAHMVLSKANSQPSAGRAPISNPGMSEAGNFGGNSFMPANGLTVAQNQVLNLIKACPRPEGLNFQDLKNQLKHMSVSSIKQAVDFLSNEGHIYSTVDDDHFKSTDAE
Sequence of RPA–ssDNA interaction (P35244 whole entry partner): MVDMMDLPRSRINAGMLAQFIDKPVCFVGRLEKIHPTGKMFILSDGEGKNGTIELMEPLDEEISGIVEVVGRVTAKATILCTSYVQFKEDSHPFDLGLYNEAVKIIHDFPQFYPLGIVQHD

Regarding `Oc1cc(O)c2c(c1)O[C@H](c1cc(O)c(O)c(O)c1)[C@H](O)C2` [EGC, epigallocatechin], the “DSBs formation (tail moment) in HU-treated cells” value with MRC5SV40 fibroblasts is “significantly reduced”. In addition, the “Exposure of nascent ssDNA (native anti-IdU IF)” value with MRC5 SV40 cells is “significantly increased the level of ssDNA”. Moreover, in the series with BRCA2-depleted cells, the “Toxicity to BRCA2-depleted cells” value is “selectively toxic”. Further, the “Association of RAD52 with parental ssDNA (PLA spots per cell)” value in [1] is “supressed”. Moreover, on RAD52–ssDNA interaction, the “Competition with ssDNA binding to RAD52” value was “competed with ssDNA binding to RAD52” and the “Specificity for RAD52” value is recorded as “highly specific to RAD52”.
`CO[C@@]12[C@H](COC(N)=O)C3=C(C(=O)C(C)=C(N)C3=O)N1C[C@@H]1N[C@@H]12` [mitomycin C]: the “Sensitivity of complemented cell line (HA)” value in series [2] is “resistant”.
As to `C[C@]1(c2nc3c(C(N)=O)cccc3[nH]2)CCCN1` [veliparib], the “Sensitivity of EUFA423F cells” value in the series with EUFA423F is listed as “sensitive”. The “Sensitivity of complemented cell line (HA)” value in series [2] is “resistant”.
With `O=C(O[C@@H]1Cc2c(O)cc(O)cc2O[C@@H]1c1cc(O)c(O)c(O)c1)c1cc(O)c(O)c(O)c1` [EGCG, epigallocatechin gallate], the “Effect on ssDNA binding to RPA” value on RPA–ssDNA interaction is reported as “also inhibited the RPA–ssDNA interaction”.

B1: 6xHis-tagged human RAD52 (wild type) (natural protein)
chain: MSGTEEAILGGRDSHPAAGGGSVLCFGQCQYTAEEYQAIQKALRQRLGPEYISSRMAGGGQKVCYIEGHRVINLANEMFGYNGWAHSITQQNVDFVDLNNGKFYVGVCAFVRVQLKDGSYHEDVGYGVSEGLKSKALSLEKARKEAVTDGLKRALRSFGNALGNCILDKDYLRSLNKLPRQLPLEVDLTKAKRQDLEPSVEEARYNSCRPNMALGHPQLQQVTSPSRPSHAVIPADQDCSSRSLSSSAVESEATHQRKLRQKQLQQQFRERMEKQQVRVSTPSAEKSEAAPPAPPVTHSTPVTVSEPLLEKDFLAGVTQELIKTLEDNSEKWAVTPDAGDGVVKPSSRADPAQTSDTLALNNQMVTQNRTPHSVCHQKPQAKSGSWDLQTYSADQRTTGNWESHRKSQDMKKRKYDPS
Turning to B1, in “mass photometry”, the “stoichiometry N” value is 10.
